ChEMBL document CHEMBL1137414, “3'-Substituted 7-halogenoindirubins, a new class of cell death inducing agents” (J Med Chem, 2006)

Tests used:
SH-SY5Y [1] = test: Survival of human SH-SY5Y cells at 25 uM by MTS reduction assay; assay type: functional, cell-based; conditions: for viability at 25 µM: Homo sapiens, SH-SY5Y, read-out: Survival
How it was run: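 Viability was read by MTS reduction and expressed as percent of untreated cells, as the average ± SE of three independent measurements, representative of two independent experiments.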

[2] = target: Cyclin-dependent kinase 5/CDK5 activator 1 (Homo sapiens, UniProt Q00535); test: (§1) Inhibition of mammalian CDK5/p25; assay type: protein-complex assay
Sequence of Cyclin-dependent kinase 5/CDK5 activator 1 (Homo sapiens, UniProt Q00535) (Q00535 whole entry, the tested form may be a part): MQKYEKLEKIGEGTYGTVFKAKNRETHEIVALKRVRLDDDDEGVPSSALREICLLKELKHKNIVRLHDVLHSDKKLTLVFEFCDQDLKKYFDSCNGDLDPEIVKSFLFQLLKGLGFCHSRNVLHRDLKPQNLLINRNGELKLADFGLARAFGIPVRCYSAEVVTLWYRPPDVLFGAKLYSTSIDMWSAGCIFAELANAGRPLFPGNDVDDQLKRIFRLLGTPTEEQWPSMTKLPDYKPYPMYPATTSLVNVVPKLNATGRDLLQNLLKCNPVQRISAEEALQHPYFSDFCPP
Sequence of Cyclin-dependent kinase 5/CDK5 activator 1 (Homo sapiens, UniProt Q00535) (Q15078 whole entry, further chain, the tested form may be a part): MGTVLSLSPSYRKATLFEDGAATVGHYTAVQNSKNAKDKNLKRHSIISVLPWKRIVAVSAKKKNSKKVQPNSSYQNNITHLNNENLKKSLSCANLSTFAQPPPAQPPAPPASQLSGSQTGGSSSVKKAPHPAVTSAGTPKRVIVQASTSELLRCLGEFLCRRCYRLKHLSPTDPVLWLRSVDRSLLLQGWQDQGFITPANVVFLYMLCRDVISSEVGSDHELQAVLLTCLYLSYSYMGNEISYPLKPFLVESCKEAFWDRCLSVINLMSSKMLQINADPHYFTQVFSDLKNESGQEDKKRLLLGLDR
How it was run: (§2)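 Recombinant CDK5 and p25, each expressed in E. coli as GST fusions and affinity-purified on glutathione agarose, mixed in equal amounts. Phosphate incorporation onto P81 paper read by scintillation counting, blank subtracted. Activity taken as % of uninhibited. IC50 from dose-response curves.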

[3] = Inhibition of starfish CDK1/cyclin B in presence of 15 uM ATP; parameters: species or system Marthasterias glacialis
SH-SY5Y [4] = test: Death of human SH-SY5Y cells at 25 uM after 48 hrs by LDH release assay; assay type: functional
How it was run: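 SH-SY5Y human neuroblastoma cells were grown in DMEM with 2 mM L-glutamine, antibiotics and 10% FCS at 37 °C under 5% CO2. […] Lactate dehydrogenase release was measured 48 h after addition and expressed as percent cell death.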

SH-SY5Y [5] = test: Survival of human SH-SY5Y cells after 24 hrs by MTS reduction assay; assay type: functional, cell-based
SH-SY5Y [6] = test: Death of human SH-SY5Y cells in presence of 20 uM Q-VD-OPh by MTS reduction assay; assay type: functional, cell-based; conditions: Homo sapiens, SH-SY5Y
SH-SY5Y [7] = test: Death of human SH-SY5Y cells in absence of 20 uM Q-VD-OPh by MTS reduction assay; assay type: functional, cell-based; conditions: Homo sapiens, SH-SY5Y; read-out: IC50
SH-SY5Y [8] = test: Survival of human SH-SY5Y cells after 48 hrs by MTS reduction assay; assay type: functional, cell-based
[9] = target: Cyclin-dependent kinase 5/CDK5 activator 1 (Homo sapiens, UniProt Q00535+Q15078); test: as §1; assay type: protein-complex assay; how it was run: as §2
Sequence of Cyclin-dependent kinase 5/CDK5 activator 1 (Homo sapiens, UniProt Q00535+Q15078) (Q00535 whole entry): as the sequence (Q00535 whole entry, the tested form may be a part) above
Sequence of Cyclin-dependent kinase 5/CDK5 activator 1 (Homo sapiens, UniProt Q00535+Q15078) (Q15078 whole entry): as the sequence (Q15078 whole entry, further chain, the tested form may be a part) above

Compound | viability at 25 µM (SH-SY5Y [1]) | IC50 [2] | IC50 [3] | also measured
CCN(CC)C(=O)O/N=C1/C(c2c(O)n(C)c3c(Br)cccc23)=Nc2ccccc21 | 105% | > 10 µM | > 10 µM | 
Cn1c(O)c(-c2[nH]c3ccccc3c2N=O)c2ccccc21 | 100% |  | 73 µM | 
Cl.Oc1[nH]c2c(Br)cccc2c1C1=Nc2ccccc2/C1=N\OCCN1CCOCC1 |  | > 10 µM | > 100 µM | Survival (SH-SY5Y [1]): 76%
CC(=O)O/N=C1/C(c2c(O)[nH]c3c(Cl)cccc23)=Nc2ccccc21 | 89% | > 100 µM | > 10 µM | 
Cn1c(O)c(-c2[nH]c3ccccc3c2N=O)c2cccc(Cl)c21 | 94% | > 100 µM | > 100 µM | 
CN(C)CCO/N=C1/C(c2c(O)n(C)c3c(Br)cccc23)=Nc2ccccc21 |  |  |  | Activity (SH-SY5Y [4]): 33%; IC50 (SH-SY5Y [5]; sh-sy5y): > 25 µM; IC50 (SH-SY5Y [6]): > 25 µM; Survival (SH-SY5Y [1]): 49%; IC50 (SH-SY5Y [7]): 6.4 µM; IC50 (SH-SY5Y [8]; sh-sy5y): 5.5 µM; IC50 [9]: > 10 µM
Cn1c(O)c(-c2[nH]c3ccccc3c2N=O)c2cccc(I)c21 | 74% | > 100 µM | > 100 µM | 
Cn1c(O)c(C2=Nc3ccccc3/C2=N\OCCn2ccnc2)c2cccc(Br)c21 | 85% | > 10 µM | > 10 µM | 
Cn1c(O)c(C2=Nc3ccccc3C2=O)c2cccc(Br)c21 | 98% | > 100 µM | 100 µM | 
CC(=O)O/N=C1/C(c2c(O)[nH]c3c(F)cccc23)=Nc2ccccc21 | 39% | > 100 µM | 15 µM | 
CO/N=C1/C(c2c(O)[nH]c3c(Br)cccc23)=Nc2ccccc21 | 97% | > 100 µM | > 100 µM | 
O=C1Nc2ccccc2/C1=C1/Nc2ccccc2C1=O [INDIRUBIN] | 104% |  |  | 
O=C1C(c2c(O)[nH]c3c(F)cccc23)=Nc2ccccc21 | 70% | ≥ 10 µM | 10 µM | 
O=C1C(c2c(O)[nH]c3c(Br)cccc23)=Nc2ccccc21 | 92% | > 100 µM | > 100 µM | 
Oc1[nH]c2c(Br)cccc2c1C1=Nc2ccccc2/C1=N\OCCN1CCCC1 |  |  |  | Activity (SH-SY5Y [4]): 14%; IC50 (SH-SY5Y [5]; sh-sy5y): 3.6 µM; IC50 (SH-SY5Y [6]): > 25 µM; Survival (SH-SY5Y [1]): 13%; IC50 (SH-SY5Y [7]): 2 µM; IC50 (SH-SY5Y [8]; sh-sy5y): 2.3 µM; IC50 [9]: > 10 µM
Oc1[nH]c2c(Br)cccc2c1C1=Nc2ccccc2/C1=N\OCCN1CCOCC1 |  |  |  | Survival (SH-SY5Y [1]): 98%; IC50 [9]: > 10 µM
CO/N=C1/C(c2c(O)n(C)c3c(Cl)cccc23)=Nc2ccccc21 | 99% | > 100 µM | > 10 µM | 
Oc1[nH]c2c(Br)cccc2c1C1=Nc2ccccc2/C1=N\OCCBr | 87% | 25 µM | > 100 µM | 
Cn1c(O)c(C2=Nc3ccccc3C2=O)c2cccc(I)c21 |  | > 100 µM | > 10 µM | Survival (SH-SY5Y [1]; sh-sy5y): 93%
CO/N=C1/C(c2c(O)n(C)c3c(Br)cccc23)=Nc2ccccc21 | 100% | > 100 µM | > 100 µM | 
Cn1c(O)c(-c2[nH]c3ccccc3c2N=O)c2cccc(F)c21 | 99% | > 100 µM | > 100 µM | 
O=Nc1c(-c2c(O)[nH]c3c(F)cccc23)[nH]c2ccccc12 | 46% | 0.51 µM | 1.5 µM | 
Cl.Cn1c(O)c(C2=Nc3ccccc3/C2=N\OCCN2CCOCC2)c2cccc(Br)c21 | 90% | > 10 µM | > 10 µM | 
CO/N=C1/C(c2c(O)[nH]c3c(F)cccc23)=Nc2ccccc21 | 105% | > 100 µM | > 10 µM | 
CC(=O)O/N=C1/C(c2c(O)[nH]c3c(Br)cccc23)=Nc2ccccc21 | 61% | > 100 µM | > 100 µM | 
CCN(CC)CCO/N=C1/C(c2c(O)n(C)c3c(Br)cccc23)=Nc2ccccc21 |  |  |  | Survival (SH-SY5Y [1]): 83%; IC50 [9]: > 10 µM
CC(=O)O/N=C1/C(c2c(O)n(C)c3c(Cl)cccc23)=Nc2ccccc21 | 96% | > 100 µM | > 10 µM | 

Compound | viability at 25 µM (SH-SY5Y [1]) | IC50 [2] | IC50 [3] | also measured
CO/N=C1/C(c2c(O)[nH]c3c(Cl)cccc23)=Nc2ccccc21 | 97% | > 100 µM | > 10 µM | 
Cn1c(O)c(C2=Nc3ccccc3/C2=N\OCCN2CCOCC2)c2cccc(Br)c21 |  |  |  | Survival (SH-SY5Y [1]): 98%; IC50 [9]: > 10 µM
O=C1C(c2c(O)[nH]c3c(I)cccc23)=Nc2ccccc21 | 96% | > 100 µM | > 10 µM | 
Cn1c(O)c(C2=Nc3ccccc3C2=O)c2ccccc21 | 98% |  | 100 µM | 
O=Nc1c(-c2c(O)[nH]c3ccccc23)[nH]c2ccccc12 [INDIRUBIN-3-MONOXIME] | 27% |  |  | Activity (SH-SY5Y [4]): 33%; IC50 (SH-SY5Y [5]; Homo sapiens, SH-SY5Y, 24 h): > 25 µM; IC50 (SH-SY5Y [6]): > 25 µM; IC50 (SH-SY5Y [7]): 13 µM; IC50 (SH-SY5Y [8]; Homo sapiens, SH-SY5Y, 48 h): 12 µM
Cn1c(O)c(-c2[nH]c3ccccc3c2N=O)c2cccc(Br)c21 | 84% | > 100 µM | > 100 µM | 
CC(=O)O/N=C1/C(c2c(O)[nH]c3c(I)cccc23)=Nc2ccccc21 | 67% | > 100 µM | > 10 µM | 
CCN(CC)C(=O)O/N=C1/C(c2c(O)[nH]c3c(Br)cccc23)=Nc2ccccc21 | 106% | > 100 µM | > 100 µM | 
CO/N=C1/C(c2c(O)[nH]c3c(I)cccc23)=Nc2ccccc21 | 84% | > 100 µM | > 10 µM | 
Cn1c(O)c(C2=Nc3ccccc3C2=O)c2cccc(Cl)c21 | 94% | > 100 µM | > 10 µM | 
O=C1C(c2c(O)[nH]c3c(Cl)cccc23)=Nc2ccccc21 | 92% | > 100 µM | > 10 µM | 
O=C1Nc2ccc(Br)cc2/C1=C1/Nc2ccccc2/C1=N\O [INDIRUBIN 2] | 13% | 0.028 µM | 0.045 µM | Activity (SH-SY5Y [4]): 59%; IC50 (SH-SY5Y [5]; Homo sapiens, SH-SY5Y, 24 h): 18 µM; IC50 (SH-SY5Y [6]): 23 µM; IC50 (SH-SY5Y [7]): 13 µM; IC50 (SH-SY5Y [8]; Homo sapiens, SH-SY5Y, 48 h): 12 µM
CCN(CC)CCO/N=C1/C(c2c(O)n(C)c3c(Br)cccc23)=Nc2ccccc21.Cl |  | > 10 µM | > 10 µM | Activity (SH-SY5Y [4]): 58%; IC50 (SH-SY5Y [6]): > 25 µM; Survival (SH-SY5Y [1]): 15%; IC50 (SH-SY5Y [7]): 18 µM
O=Nc1c(-c2c(O)[nH]c3c(I)cccc23)[nH]c2ccccc12 | 64% | 77 µM | 66 µM | 
CO/N=C1/C(c2c(O)n(C)c3c(I)cccc23)=Nc2ccccc21 | 99% | > 100 µM | > 10 µM | 
CCN(CC)CCO/N=C1/C(c2c(O)[nH]c3c(Br)cccc23)=Nc2ccccc21 |  |  |  | Survival (SH-SY5Y [1]): 49%; IC50 [9]: > 10 µM
O=C1Nc2cc(Br)ccc2/C1=C1/Nc2ccccc2/C1=N\O [6BIO] | 5% |  |  | Activity (SH-SY5Y [4]): 80%
Cn1c(O)c(C2=Nc3ccccc3C2=O)c2cccc(F)c21 | 101% | > 100 µM | > 10 µM | 
CO/N=C1/C(c2c(O)n(C)c3c(F)cccc23)=Nc2ccccc21 | 107% | > 100 µM | > 10 µM | 
CC(=O)O/N=C1\C(c2c(O)[nH]c3ccccc23)=Nc2ccccc21 | 36% | 0.7 µM |  | 
CO/N=C1\C(c2c(O)[nH]c3ccccc23)=Nc2ccccc21 | 86% | 0.4 µM | 1.4 µM | 
CC(=O)O/N=C1/C(c2c(O)n(C)c3c(Br)cccc23)=Nc2ccccc21 | 95% | > 100 µM | 70 µM | 
Cn1c(O)c(C2=Nc3ccccc3/C2=N\OCCBr)c2cccc(Br)c21 | 99% | > 10 µM | > 10 µM | 
CC(=O)O/N=C1/C(c2c(O)n(C)c3c(I)cccc23)=Nc2ccccc21 | 82% | > 100 µM | > 10 µM | 
CCN(CC)CCO/N=C1/C(c2c(O)[nH]c3c(Br)cccc23)=Nc2ccccc21.Cl (stereo in doubt; 13ls) |  |  |  | Survival (SH-SY5Y [1]): 72%; IC50 [9]: > 10 µM
CC(=O)O/N=C1/C(c2c(O)n(C)c3c(F)cccc23)=Nc2ccccc21 | 105% | > 100 µM | > 10 µM | 
Oc1[nH]c2c(Br)cccc2c1C1=Nc2ccccc2/C1=N\OCCn1ccnc1 |  |  |  | Survival (SH-SY5Y [1]): 59%; IC50 [9]: > 10 µM
